target: T1, UniProt Q99NH4; details: stereoisomer not certain
T1 sequence (whole entry): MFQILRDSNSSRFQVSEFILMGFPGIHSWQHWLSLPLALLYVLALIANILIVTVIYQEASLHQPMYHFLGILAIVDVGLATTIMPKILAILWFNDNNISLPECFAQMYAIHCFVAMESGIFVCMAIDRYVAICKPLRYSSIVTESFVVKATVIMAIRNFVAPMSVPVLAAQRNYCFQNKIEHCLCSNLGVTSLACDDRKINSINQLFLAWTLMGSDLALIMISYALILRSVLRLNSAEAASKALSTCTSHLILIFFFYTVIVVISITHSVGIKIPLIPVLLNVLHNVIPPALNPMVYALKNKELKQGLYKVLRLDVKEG
Summary of the method: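 Each entry records the cell line, G-protein, co-transfected protein and tags used. Methods varied with the source, often transient luciferase assays in mammalian cell lines. A receptor–molecule pair is called responsive (active) if the original authors judged its signal statistically different from baseline and non-responsive (inactive) otherwise.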

Odorant receptor agonist call, inactive:
O=C(O)CCCCCCCCC(=O)O, CCCCCCCCCCCC(=O)O, O=C(O)CCCCCCCCCBr, O=C(O)CCCCCCCCCCC(=O)O, O=C([O-])CCCC(=O)[O-].[H+].[H+], O=C([O-])CCC(=O)[O-].[H+].[H+], O=C(O)CCCCCCCCCC(=O)O, CCCCCCCCCCC(=O)O
